Experimental data as given in ChEMBL document CHEMBL1765049, “Inhibitory properties of 2-substituent-1H-benzimidazole-4-carboxamide derivatives against enteroviruses” (Bioorg Med Chem, 2011).

Assays:
[1] = (§1) Cytotoxicity against african green monkey Vero cells; format: cell-based; details: chlorocebus sabaeus, Vero cells; read-out: TC50 (the source's name)
How it was run: (§2)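 TC50 is the compound concentration killing 50% of Vero cells (inhibiting cell growth by 50%). Compounds were dissolved in DMSO and diluted in medium, then added to seeded Vero cells. Cell wells were examined when cytopathic effect in virus-infected control wells exceeded grade 4.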

[2] = test system: Coxsackievirus B3; experiment: Antiviral activity against Coxsackievirus B3 infected in african green monkey Vero cells assessed as inhibition of viral growth after 24 hrs by Reed-Muench method; format: functional, organism-based; details: Enterovirus B
How it was run: (§3)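 Vero cells were seeded and after 24 h exposed to virus for 2 h. Compounds were then added after being dissolved in DMSO and diluted in culture medium. Cell-control and virus-control wells were run alongside. Cytopathic effect was scored once the virus wells exceeded grade 4. The 50% inhibitory concentration of virus growth was calculated by the Reed–Muench method.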

[3] = Selectivity index, ratio of TC50 for african green monkey Vero cells to IC50 for Coxsackievirus B3; format: toxicity, cell-based; details: read-out: Selectivity Index
How it was run: (§4)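 Selectivity index is calculated as TC50 in Vero cells divided by the antiviral IC50 against the named enterovirus. Both values come from the same Vero cytopathic-effect assay, with compounds dissolved in DMSO and diluted in medium.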

[4] = test system: Coxsackievirus B6; experiment: Antiviral activity against Coxsackievirus B6 infected in african green monkey Vero cells assessed as inhibition of viral growth after 24 hrs by Reed-Muench method; format: functional, organism-based; details: Enterovirus B; how it was run: as §3
[5] = test system: Coxsackievirus A16; experiment: Antiviral activity against Coxsackievirus A16 infected in african green monkey Vero cells assessed as inhibition of viral growth after 24 hrs by Reed-Muench method; format: functional, cell-based; how it was run: as §3
[6] = test system: Enterovirus A71; experiment: Antiviral activity against Human enterovirus 71 infected in african green monkey Vero cells assessed as inhibition of viral growth after 24 hrs by Reed-Muench method; format: functional, organism-based; details: Enterovirus A; how it was run: as §3
[7] = Selectivity index, ratio of TC50 for african green monkey Vero cells to IC50 for Coxsackievirus B6; format: toxicity, cell-based; details: read-out: Selectivity Index; how it was run: as §4
[8] = Selectivity index, ratio of TC50 for african green monkey Vero cells to IC50 for Coxsackievirus A16; format: toxicity, cell-based; details: read-out: Selectivity Index; how it was run: as §4
[9] = Selectivity index, ratio of TC50 for african green monkey Vero cells to IC50 for Human enterovirus 71; format: toxicity, cell-based; details: read-out: Selectivity Index; how it was run: as §4
[10] = test system: Enterovirus A71; experiment: Antiviral activity against Human enterovirus 71 infected in african green monkey Vero cells assessed as inhibition of viral growth after 48 hrs by Reed-Muench method; format: functional, organism-based; details: Enterovirus A; how it was run: as §3
[11] = test system: Vero; experiment: as §1; format: cell-based; details: chlorocebus sabaeus, vero; how it was run: as §2
[12] = Enterovirus A, Vero, 24 h, read-out: IC50

O=C(NCCO)c1cccc2[nH]c(-c3ccncc3)nc12
CC50 [1]: 498 µM

C[C@@H](NC(=O)c1cccc2[nH]c(-c3ccc([N+](=O)[O-])o3)nc12)[C@H](O)c1ccc(Cl)cc1
IC50 [2]: 16.2 µM
CC50 [1]: 48.6 µM
selectivity ratio [3]: 3

O=C(NCCO)c1cccc2[nH]c(-c3ccccn3)nc12
IC50 [2]: 131 µM
CC50 [1]: 568 µM
selectivity ratio [3]: 4.3

COc1ccc(-c2nc3c(C(=O)NCCCO)cccc3[nH]2)c(OC)c1OC
IC50 [2]: 19.5 µM
IC50 [4]: 19.2 µM
IC50 [5, 12]: 19.2 µM
IC50 [6]: 14.9 µM
CC50 [1]: 40 µM
selectivity ratio [3]: 2.1
selectivity ratio [7]: 2.7
selectivity ratio [8]: 2.1
selectivity ratio [9]: 2.7

O=C(N[C@H](CO)[C@H](O)c1ccc([N+](=O)[O-])cc1)c1cccc2[nH]c(-c3ccccn3)nc12
IC50 [2]: 4.06 µM
CC50 [1]: 1330 µM
selectivity ratio [3]: 328
selectivity ratio [9]: 328
IC50 [10]: 4.06 µM

NC(=O)c1cccc2[nH]c(-c3cccnc3)nc12
IC50 [2]: 26 µM
CC50 [1]: 77.7 µM
selectivity ratio [3]: 3

COc1ccc(-c2nc3c(C(=O)N[C@H](CO)[C@H](O)c4ccc([N+](=O)[O-])cc4)cccc3[nH]2)cc1OC
IC50 [5, 12]: 8.37 µM
CC50 [1]: 14.5 µM
selectivity ratio [8]: 1.7

COc1ccc(-c2nc3c(C(=O)Nc4ncccc4O)cccc3[nH]2)cc1OC
IC50 [5, 12]: 31.7 µM
CC50 [1]: 164 µM
selectivity ratio [8]: 5.2

CCC(CC)NC(=O)c1cccc2[nH]c(-c3ccc(OC)c(OC)c3OC)nc12
IC50 [2]: 18.7 µM
IC50 [4]: 18.7 µM
IC50 [5, 12]: 18.7 µM
IC50 [6]: 18.7 µM
CC50 [1]: 32.3 µM
selectivity ratio [3]: 1.7
selectivity ratio [7]: 1.7
selectivity ratio [8]: 1.7
selectivity ratio [9]: 1.73

COc1ccc(-c2nc3c(C(=O)Nc4nc5ccccc5[nH]4)cccc3[nH]2)cc1OC
IC50 [5, 12]: 9.98 µM
CC50 [1]: 51.8 µM
selectivity ratio [8]: 5.2

COc1ccc(-c2nc3c(C(=O)Nc4ccccc4F)cccc3[nH]2)cc1OC
IC50 [2]: 3.5 µM
IC50 [5, 12]: 3.5 µM
CC50 [1]: 24.5 µM
selectivity ratio [3]: 7
selectivity ratio [8]: 7

COc1ccc(-c2nc3c(C(=O)Nc4cnc(Cl)cn4)cccc3[nH]2)cc1OC
IC50 [2]: 18.4 µM
IC50 [4]: 18.1 µM
IC50 [5, 12]: 18.1 µM
IC50 [6]: 18.1 µM
CC50 [1]: 78.3 µM
selectivity ratio [3]: 4.3
selectivity ratio [7]: 4.3
selectivity ratio [8]: 4.3
selectivity ratio [9]: 4.3

O=C(Nc1ccccc1)c1cccc2[nH]c(-c3ccccn3)nc12
IC50 [2]: 0.459 µM
CC50 [1]: 17.9 µM
selectivity ratio [3]: 38.9

NC(=O)c1cccc2[nH]c(-c3ccccn3)nc12
IC50 [2]: 30.6 µM
CC50 [1]: 224 µM
selectivity ratio [3]: 7.3

O=C(N[C@H](CO)[C@H](O)c1ccc([N+](=O)[O-])cc1)c1cccc2[nH]c(-c3ccncc3)nc12
IC50 [2]: 30.2 µM
CC50 [1]: 123 µM
selectivity ratio [3]: 4.1

COc1ccc(-c2nc3c(C(=O)Nc4cnccn4)cccc3[nH]2)cc1OC
IC50 [5, 12]: 32.9 µM
CC50 [1]: 98.8 µM
selectivity ratio [8]: 3

COc1ccc(-c2nc3c(C(=O)Nc4ccccc4F)cccc3[nH]2)c(OC)c1OC
IC50 [2]: 9.8 µM
IC50 [5, 12]: 16.9 µM
CC50 [1]: 37.8 µM
selectivity ratio [3]: 3.9
selectivity ratio [8]: 3

COc1ccc(-c2nc3c(C(=O)Nc4ncc[nH]4)cccc3[nH]2)cc1OC
IC50 ([5]; vero): Not Active
TC50 [11]: Not Active

NC(=O)c1ncn([C@@H]2O[C@H](CO)[C@@H](O)[C@H]2O)n1 [RIBAVIRIN]
IC50 [2]: 1690 µM
IC50 [4]: 910 µM
IC50 [5, 12]: 4090 µM
IC50 [6]: 2340 µM
CC50 [1]: 8190 µM

COc1ccc(-c2nc3c(C(=O)Nc4c[nH]cn4)cccc3[nH]2)cc1OC
IC50 [5, 12]: 102 µM
CC50 [1]: 306 µM
selectivity ratio [8]: 3

COc1ccc(-c2nc3c(C(=O)Nc4nc5ccccc5[nH]4)cccc3[nH]2)c(OC)c1OC
IC50 [2]: 16.9 µM
IC50 [4]: 16.7 µM
IC50 [5, 12]: 16.7 µM
IC50 [6]: 16.7 µM
CC50 [1]: 29 µM
selectivity ratio [3]: 1.7
selectivity ratio [7]: 1.7
selectivity ratio [8]: 1.7
selectivity ratio [9]: 1.7

Cc1csc(NC(=O)c2cccc3[nH]c(-c4ccncc4)nc23)n1
IC50 [2]: 21.3 µM
CC50 [1]: 111 µM
selectivity ratio [3]: 5.2

COc1ccc(-c2nc3c(C(=O)Nc4nc(C#N)c(C#N)[nH]4)cccc3[nH]2)cc1OC
IC50 [5, 12]: 9.98 µM
CC50 [1]: 43.1 µM
selectivity ratio [8]: 4.3

O=C(Nc1ccccc1F)c1cccc2[nH]c(-c3ccccn3)nc12
IC50 [2]: 1.63 µM
CC50 [1]: 54.7 µM
selectivity ratio [3]: 28.4

O=C(N[C@H](CO)[C@H](O)c1ccc([N+](=O)[O-])cc1)c1cccc2[nH]c(-c3ccco3)nc12
IC50 [2]: 37.7 µM
CC50 [1]: 152 µM
selectivity ratio [3]: 4

O=C(Nc1ccccc1)c1cccc2[nH]c(-c3ccncc3)nc12
IC50 [2]: 12.3 µM
CC50 [1]: 49.8 µM
selectivity ratio [3]: 4

O=C(N[C@H](CO)[C@H](O)c1ccc([N+](=O)[O-])cc1)c1cccc2[nH]c(-c3cccnc3)nc12
IC50 [2]: 28.6 µM
CC50 [1]: 148 µM
selectivity ratio [3]: 5.2

O=C(Nc1ccccc1F)c1cccc2[nH]c(-c3cccnc3)nc12
IC50 [2]: 9.73 µM
CC50 [1]: 54.7 µM
selectivity ratio [3]: 3.2

O=C(Nc1ccccc1F)c1cccc2[nH]c(-c3ccc([N+](=O)[O-])o3)nc12
IC50 [2]: 25.3 µM
CC50 [1]: 75.9 µM
selectivity ratio [3]: 3

CCC(CC)NC(=O)c1cccc2[nH]c(-c3ccc(OC)c(OC)c3)nc12
IC50 [2]: 0.7 µM
IC50 [4]: 0.736 µM
IC50 [5, 12]: 0.736 µM
IC50 [6]: 0.736 µM
CC50 [1]: 2.23 µM
selectivity ratio [3]: 3
selectivity ratio [7]: 3
selectivity ratio [8]: 3
selectivity ratio [9]: 3

Cc1csc(NC(=O)c2cccc3[nH]c(-c4ccccn4)nc23)n1
IC50 [2]: 1.76 µM
CC50 [1]: 17.7 µM
selectivity ratio [3]: 10

O=C(Nc1ccccc1)c1cccc2[nH]c(-c3cccnc3)nc12
IC50 [2]: 3.72 µM
CC50 [1]: 34.2 µM
selectivity ratio [3]: 9.2

O=C(N[C@H](CO)[C@H](O)c1ccc([N+](=O)[O-])cc1)c1cccc2[nH]c(-c3ccc([N+](=O)[O-])o3)nc12
IC50 [2]: 22.9 µM
CC50 [1]: 68.7 µM
selectivity ratio [3]: 3

COc1ccc(-c2nc3c(C(=O)Nc4cnc(Cl)cn4)cccc3[nH]2)c(OC)c1OC
IC50 [2]: 17.4 µM
IC50 [4]: 16.9 µM
IC50 [5, 12]: 16.9 µM
IC50 [6]: 16.9 µM
CC50 [1]: 65.2 µM
selectivity ratio [3]: 3.8
selectivity ratio [7]: 3.9
selectivity ratio [8]: 3.9
selectivity ratio [9]: 3.9

C[C@@H](NC(=O)c1cccc2[nH]c(-c3ccco3)nc12)[C@H](O)c1ccc(Cl)cc1
IC50 [2]: 13.4 µM
CC50 [1]: 162 µM
selectivity ratio [3]: 12.1

COc1ccc(-c2nc3c(C(=O)NCCCO)cccc3[nH]2)cc1OC
IC50 [2]: 17.2 µM
IC50 [4]: 12.1 µM
IC50 [5, 12]: 20.9 µM
IC50 [6]: 20.9 µM
CC50 [1]: 46 µM
selectivity ratio [3]: 2.7
selectivity ratio [7]: 3.6
selectivity ratio [8]: 2.1
selectivity ratio [9]: 2.7

Cc1csc(NC(=O)c2cccc3[nH]c(-c4cccnc4)nc23)n1
IC50 [2]: 16.2 µM
CC50 [1]: 111 µM
selectivity ratio [3]: 6.8

COc1ccc(-c2nc3c(C(=O)N[C@H](CO)[C@H](O)c4ccc([N+](=O)[O-])cc4)cccc3[nH]2)c(OC)c1OC
IC50 [2]: 4.73 µM
IC50 [4]: 4.73 µM
IC50 [5, 12]: 4.73 µM
IC50 [6]: 3.68 µM
CC50 [1]: 9.85 µM
selectivity ratio [3]: 2
selectivity ratio [7]: 2.1
selectivity ratio [8]: 2.1
selectivity ratio [9]: 2.7

O=C(NCCO)c1cccc2[nH]c(-c3cccnc3)nc12
IC50 [2]: 90.7 µM
CC50 [1]: 682 µM
selectivity ratio [3]: 7.5

O=C(Nc1ccccc1F)c1cccc2[nH]c(-c3ccco3)nc12
IC50 [2]: 3.3 µM
CC50 [1]: 25 µM
selectivity ratio [3]: 7.5

O=C(Nc1ccccc1F)c1cccc2[nH]c(-c3ccncc3)nc12
IC50 [2]: 37.2 µM
CC50 [1]: 111 µM
selectivity ratio [3]: 3
